Results published in ChEMBL document CHEMBL3102831 (Bioorg Med Chem Lett, 2014).
Active and inactive are the calls of the source. The rule behind the calls is not given here.

Legend:
[1] = Cytotoxicity against human SPCA2 cells after 48 hrs by MTT assay; format: functional, cell-based; conditions: SPCA2, 48 h
HepG2 = assay: Cytotoxicity against human HepG2 cells after 48 hrs by MTT assay; format: functional, cell-based; conditions: HepG2, 48 h
HeLa = assay: Cytotoxicity against human HeLa cells after 48 hrs by MTT assay; format: functional, cell-based
HCT-116 [2] = assay: Cytotoxicity against human HCT116 cells after 48 hrs by MTT assay; format: functional, cell-based; conditions: HCT-116, 48 h
CNE = assay: Cytotoxicity against human CNE cells after 48 hrs by MTT assay; format: functional, cell-based
HUVEC = assay: Cytotoxicity against human HUVEC after 48 hrs by MTT assay; format: cell-based
HCT-116 [3] = assay: Induction of apoptosis in human HCT116 cells assessed as late apoptotic cells at 5 uM after 24 hrs using annexin V-FITC/propidium iodide by flow cytometry (reference value: 3.3%); format: functional
HCT-116 [4] = assay: Cell cycle arrest in human HCT116 cells assessed as accumulation at G1 phase at 3 uM after 48 hrs using propidium iodide staining by FACS analysis (reference value: 39.08%); format: functional
HCT-116 [5] = assay: Cell cycle arrest in human HCT116 cells assessed as accumulation at S phase at 3 uM after 48 hrs using propidium iodide staining by FACS analysis (reference value: 36.84%); format: functional
HCT-116 [6] = assay: Induction of apoptosis in human HCT116 cells assessed as change in mitochondrial membrane potential at 3 to 5 uM after 24 hrs by JC-1 staining; format: functional, cell-based
Procedure, shortened: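 HCT116 cells were exposed for 24 h at 3 and 5 µM, with untreated 24 h controls, then stained with JC-1. Monomer and J-aggregates were excited at 514 and 585 nm. Emission was collected at 515–545 nm (green) and 570–600 nm (red), and cells were imaged by fluorescence microscopy.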

HCT-116 [7] = assay: Induction of apoptosis in human HCT116 cells assessed as necrotic cells at 5 uM after 24 hrs using annexin V-FITC/propidium iodide by flow cytometry (reference value: 2.8%); format: functional
HCT-116 [8] = assay: Induction of apoptosis in human HCT116 cells assessed as viable cells at 3 uM after 24 hrs using annexin V-FITC/propidium iodide by flow cytometry (reference value: 90%); format: functional; conditions: HCT-116, 24 h, read-out: Activity
HCT-116 [9] = assay: Induction of apoptosis in human HCT116 cells assessed as viable cells at 5 uM after 24 hrs using annexin V-FITC/propidium iodide by flow cytometry (reference value: 90%); format: functional; conditions: HCT-116, 24 h, read-out: Activity
DNA [10] = assay: Binding affinity to F32T oligonucleotide DNA assessed as change in melting temperature by FRET assay
DNA [11] = assay: Binding affinity to calf thymus DNA at compound and GelRed ratio 1:1 to 9:1 by fluorescence emission spectra analysis; format: nucleic-acid assay; conditions: Bos taurus
Procedure, shortened: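 Competitive displacement assay. GelRed was pre-incubated with ct-DNA for 30 min at [GelRed]/[DNA] = 1:10, then titrated with compound. Emission was read around 590 nm with 350 nm excitation. Quenching constant Kq was obtained by linear Stern–Volmer fitting.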

HCT-116 [12] = assay: Induction of apoptosis in human HCT116 cells assessed as activation of caspase 3 and 8 after 24 hrs by RT-PCR analysis; format: functional, cell-based
HCT-116 [13] = assay: Induction of apoptosis in human HCT116 cells assessed as apoptotic morphology at 3 to 5 uM after 24 hrs by Hoechst […] staining; format: functional, cell-based
Procedure, shortened: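 HCT116 cells were treated with compound at 3 and 5 µM for 24 h, alongside 24 h untreated controls. Cells were stained with Hoechst 33258 and examined by fluorescence microscopy. Bright blue nuclei from chromatin condensation and karyopyknosis were scored as apoptotic, and uniform light blue nuclei as live.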

DNA [14] = assay: Binding affinity to calf thymus DNA at DNA and compound ratio 1:1 to 6:1 by UV-vis absorption spectra analysis; format: nucleic-acid assay; conditions: Bos taurus
HCT-116 [15] = assay: Cell cycle arrest in human HCT116 cells assessed as accumulation at G1 phase at 5 uM after 48 hrs using propidium iodide staining by FACS analysis (reference value: 39.08%); format: functional
HCT-116 [16] = assay: Induction of apoptosis in human HCT116 cells assessed as late apoptotic cells at 3 uM after 24 hrs using annexin V-FITC/propidium iodide by flow cytometry (reference value: 3.3%); format: functional
HCT-116 [17] = assay: Induction of apoptosis in human HCT116 cells assessed as early apoptotic cells at 3 uM after 24 hrs using annexin V-FITC/propidium iodide by flow cytometry (reference value: 3.9%); format: functional
HCT-116 [18] = assay: Cell cycle arrest in human HCT116 cells assessed as accumulation at G2 phase at 3 uM after 48 hrs using propidium iodide staining by FACS analysis (reference value: 24.09%); format: functional
HCT-116 [19] = assay: Cell cycle arrest in human HCT116 cells assessed as accumulation at G2 phase at 5 uM after 48 hrs using propidium iodide staining by FACS analysis (reference value: 24.09%); format: functional
DNA [20] = assay: Binding affinity to calf thymus DNA at 1.5 x 10^-5 M by circular dichroism analysis; format: nucleic-acid assay; conditions: Bos taurus
Procedure, shortened: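 Circular dichroism spectra recorded on ct-DNA at 1.5 × 10^-4 M, alone and with compound at 1.5 × 10^-5 M. Spectra compared with and without compound.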

HCT-116 [21] = assay: Cell cycle arrest in human HCT116 cells assessed as accumulation at S phase at 5 uM after 48 hrs using propidium iodide staining by FACS analysis (reference value: 36.84%); format: functional
HCT-116 [22] = assay: Induction of apoptosis in human HCT116 cells assessed as necrotic cells at 3 uM after 24 hrs using annexin V-FITC/propidium iodide by flow cytometry (reference value: 2.8%); format: functional
HCT-116 [23] = assay: Induction of apoptosis in human HCT116 cells assessed as early apoptotic cells at 5 uM after 24 hrs using annexin V-FITC/propidium iodide by flow cytometry (reference value: 3.9%); format: functional
HCT-116 [24] = assay: Cell cycle arrest in human HCT116 cells assessed as accumulation at S phase after 48 hrs using propidium iodide staining by FACS analysis (reference value: 23.29%); format: functional
Procedure, shortened: (§1)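 HCT116 cells exposed 48 h to compound at 3 and 5 µM, with untreated cells as control. Cells were stained with propidium iodide, and DNA content was measured by flow cytometry. Read-out is the percentage of cells in G1, S and G2 phases.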

HCT-116 [25] = assay: Cell cycle arrest in human HCT116 cells assessed as accumulation at G1 phase after 48 hrs using propidium iodide staining by FACS analysis (reference value: 39.08%); format: functional; procedure, shortened: as §1
HCT-116 [26] = assay: Induction of apoptosis in human HCT116 cells assessed as change in mitochondrial membrane potential after 24 hrs by JC-1 staining; format: functional, cell-based
Procedure, shortened: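 HCT116 cells treated 24 h at 3 and 5 µM, with untreated cells as 24 h control. Cells were stained with JC-1 and viewed by fluorescence microscopy. Monomer was excited at 514 nm with emission 515–545 nm (green); J-aggregates were excited at 585 nm with emission 570–600 nm (red). Potential loss is read as a red-to-green shift.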

Molecule `CCOP(=O)(OCC)C(NC(=O)c1cc(O)c2c(c1)C(=O)c1cccc(O)c1C2=O)c1ccc(Cl)cc1` (centres undefined) has an IC50 [1] of 89.5 µM, an IC50 (HepG2) of 87.3 µM and an IC50 (HeLa) of 87.5 µM. For the same molecule, the IC50 (HCT-116 [2]) was 61.2 µM, the IC50 (CNE) was 55.8 µM and the IC50 (HUVEC) was > 100 µM.

In the case of `CCOP(=O)(OCC)C(NC(=O)c1cc(O)c2c(c1)C(=O)c1cccc(O)c1C2=O)c1c2ccccc2cc2ccccc12` (centres undefined), the IC50 [1] is reported as > 100 µM, the IC50 (HepG2) is reported as > 100 µM and the IC50 (HeLa) is reported as > 100 µM. For the same molecule, the IC50 (HCT-116 [2]) was > 100 µM, the IC50 (CNE) was > 100 µM and the IC50 (HUVEC) was > 100 µM.

For `CCOP(=O)(OCC)C(NC(=O)c1cc(O)c2c(c1)C(=O)c1cccc(O)c1C2=O)c1cccc(F)c1` (centres undefined), the IC50 [1] was 55.4 µM, the IC50 (HepG2) was 56.8 µM and the IC50 (HeLa) was 64.8 µM. For the same molecule, the IC50 (HCT-116 [2]) was 16.7 µM, the IC50 (CNE) was 49.2 µM and the IC50 (HUVEC) was > 100 µM.

`CCOP(=O)(OCC)C(NC(=O)c1cc(O)c2c(c1)C(=O)c1cccc(O)c1C2=O)c1cccc(OC)c1` (centres undefined) showed an Activity (HCT-116 [3]) of 6.5%, an Activity (HCT-116 [4]) of 45.26% and an Activity (HCT-116 [5]) of 34.66%. The Activity (HCT-116 [6]) was “Active”, the Activity (HCT-116 [7]) was 2.6% and the viability at 3 µM (HCT-116 [8]) was 53%. For the same molecule, the IC50 [1] was 28.3 µM, the IC50 (HepG2) was 22.1 µM and the viability at 5 µM (HCT-116 [9]) was 57.5%. For the same molecule, the ΔTm (DNA [10]) was 3.1 °C, the Kq (DNA [11]) was 1660 and the IC50 (HeLa) was 19.3 µM. The Activity (HCT-116 [12]) was “Dose-dependent effect”, the IC50 (HCT-116 [2]) was 5.32 µM and the Activity (HCT-116 [13]) was “Active”. For the same molecule, the Kb (DNA [14]) was 1.03 ×10⁴ /M, the Activity (HCT-116 [15]) was 49.67% and the Activity (HCT-116 [16]) was 10.5%. For the same molecule, the Activity (HCT-116 [17]) was 32.5%, the Activity (HCT-116 [18]) was 20.09% and the IC50 (CNE) was 24.1 µM. The IC50 (HUVEC) was > 100 µM, the Activity (HCT-116 [19]) was 17.9% and the Activity (DNA [20]) was “Active”. It also gave an Activity (HCT-116 [21]) of 32.44%, an Activity (HCT-116 [22]) of 4% and an Activity (HCT-116 [23]) of 33.5%.

`CCOP(=O)(OCC)C(NC(=O)c1cc(O)c2c(c1)C(=O)c1cccc(O)c1C2=O)c1ccccc1OC` (centres undefined) gave an IC50 [1] of 15 µM, an IC50 (HepG2) of 30 µM and an IC50 (HeLa) of 25.6 µM. For the same molecule, the IC50 (HCT-116 [2]) was 8.37 µM, the IC50 (CNE) was 28.6 µM and the IC50 (HUVEC) was > 100 µM.

For `CCOP(=O)(OCC)C(NC(=O)c1cc(O)c2c(c1)C(=O)c1cccc(O)c1C2=O)c1ccccc1Cl` (centres undefined), the IC50 [1] was 28.3 µM, the IC50 (HepG2) was 39.2 µM and the IC50 (HeLa) was 35.2 µM. For the same molecule, the IC50 (HCT-116 [2]) was 48.2 µM, the IC50 (CNE) was 68 µM and the IC50 (HUVEC) was > 100 µM.

With `CCOP(=O)(OCC)C(NC(=O)c1cc(O)c2c(c1)C(=O)c1cccc(O)c1C2=O)c1cccc(Cl)c1` (centres undefined) the IC50 [1] was 77 µM, the IC50 (HepG2) was 72 µM and the IC50 (HeLa) was 73.2 µM. For the same molecule, the IC50 (HCT-116 [2]) was 22.4 µM, the IC50 (CNE) was 45.6 µM and the IC50 (HUVEC) was > 100 µM.

With `CCOP(=O)(OCC)C(NC(=O)c1cc(O)c2c(c1)C(=O)c1cccc(O)c1C2=O)c1cccc(Br)c1` (centres undefined) the IC50 [1] was 75.4 µM, the IC50 (HepG2) was 62.4 µM and the IC50 (HeLa) was 78.2 µM. For the same molecule, the IC50 (HCT-116 [2]) was 40.2 µM, the IC50 (CNE) was 40.1 µM and the IC50 (HUVEC) was > 100 µM.

Molecule `CCOP(=O)(OCC)C(NC(=O)c1cc(O)c2c(c1)C(=O)c1cccc(O)c1C2=O)c1ccccc1` (centres undefined) has an IC50 [1] of 27.4 µM, an IC50 (HepG2) of 39.2 µM and an IC50 (HeLa) of 38.2 µM. The IC50 (HCT-116 [2]) was 17.8 µM, the IC50 (CNE) was 34.3 µM and the IC50 (HUVEC) was > 100 µM.

For `O=c1[nH]cc(F)c(=O)[nH]1` [FLUOROURACIL], the IC50 [1] was 42.2 µM, the IC50 (HepG2) was 30 µM and the IC50 (HeLa) was 35.3 µM. For the same molecule, the IC50 (HCT-116 [2]) was 5.78 µM, the Activity (HCT-116 [24]) was 28% and the Activity (HCT-116 [25]) was 65.6%. For the same molecule, the IC50 (CNE) was 40.2 µM, the IC50 (HUVEC) was 56 µM and the Activity (HCT-116 [26]) was “Active”.
